Measurements reported in BindingDB's records for doi:10.1021/jm00017a020 (Sandoz Pharma, 1995).

Molecular target: T1, Interleukin-2 (Mus musculus, UniProt P04351)
T1 sequence (P04351 whole entry): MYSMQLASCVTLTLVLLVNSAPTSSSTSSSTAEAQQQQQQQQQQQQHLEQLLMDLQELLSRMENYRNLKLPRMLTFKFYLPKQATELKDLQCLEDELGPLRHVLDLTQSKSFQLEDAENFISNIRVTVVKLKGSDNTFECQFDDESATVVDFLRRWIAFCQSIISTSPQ
Test: The compound was evaluated in vitro for the immunosuppressive activity in interleukin-2 by interleukin-2 reporter gene assay (IL2-RGA)
In short: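 Cellular immunosuppression read in the mouse mixed lymphocyte reaction or the interleukin-2 reporter gene assay. The IC50 in nM is the mean of three independent experiments.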

Row | Structure (SMILES) | IC50
1 | C/C=C/C[C@@H](C)[C@@H](O)[C@@H]1C(=O)N[C@H](CCCO)C(=O)N(C)CC(=O)N(C)[C@H](CC(C)C)C(=O)N[C@H](C(C)C)C(=O)N(C)[C@H](CC(C)C)C(=O)N[C@H](C)C(=O)N[C@@H](C)C(=O)N(C)[C@H](CC(C)C)C(=O)N(C)[C@H](CC(C)C)C(=O)N(C)[C@H](C(C)C)C(=O)N1C [33-(1-Hydroxy-2-methyl-hex-4-enyl)-30-(3-hydroxy-propyl)-6,9,18,24-tetraisobutyl-3,21-diisopropyl-1,4,7,10,12,15,19,25,28-nonamethyl-1,4,7,10,13,16,19,22,25,28,31undecaaza-cyclotritriacontan-2,5,8,11,14,17,20,23,26,29,32-undecaone] | 70 nM
2 | C/C=C/C[C@@H](C)[C@@H](O)[C@H]1C(=O)N[C@@H](CCC)C(=O)N(C)CC(=O)N(C)[C@@H](CC(C)C)C(=O)N[C@@H](C(C)C)C(=O)N(C)[C@@H](CC(C)C)C(=O)N[C@@H](C)C(=O)N[C@H](C)C(=O)N(C)[C@@H](CC(C)C)C(=O)N(C)[C@@H](CC(C)C)C(=O)N(C)[C@@H](C(C)C)C(=O)N1C [GECLOSPORIN] | 13 nM
